# Active and inactive are the calls of the source. The calls are words filed in the database; no cut-off is given here.
# Assays:
# [1] = biological target: G protein-coupled receptor 88 (Homo sapiens, UniProt Q9GZN0)
# [2] = Displacement of [3H]-dihydrotetrabenazine from VMAT in human platelet cell membranes after 60 mins by scintillation counting
# Summary of the method: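 VMAT affinity follow-up run by Eurofins PanLabs under their standard protocols. Full concentration–displacement curves were run in duplicate. IC50 came from nonlinear regression and was converted to Ki by Cheng–Prusoff, using the radioligand concentration and historical Kd of the ligand.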
# [3] = biological target: KOR (kappa-type opioid receptor) (Homo sapiens, UniProt P41145); experiment: Binding affinity to human full length KOR assessed as reduction in radioligand binding at 10 uM after 60 mins by scintillation counting relative to control
# Summary of the method: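 Outsourced radioligand binding screen, one of 38 GPCR, ion channel and transporter targets, run to the provider's standard protocols. Test concentration was a single 10 µM. Percent inhibition of radioligand binding is the average of two determinations.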
# Mus musculus [4] = organism: Mus musculus; experiment: Increase in [35S]-GTPgammaS binding in GPR88 knocked out mouse striatal membranes at 100 uM after 1 hr by liquid scintillation counting; format: functional, cell membranes; settings: Striatal membrane
# Summary of the method: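 Striata from GPR88 KO mice. Membranes made by sucrose homogenization and differential centrifugation (2500g, then 23000g). 2 µg protein per well incubated 1 h at 25 °C with 0.1 nM [35S]-GTPγS and GDP. Nonspecific binding taken with 10 µM GTPγS. Read by liquid scintillation counting, expressed as % above basal. Two independent experiments in triplicate.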
# Rattus norvegicus = experiment: Decrease in alcohol self administration in Long-Evans rat assessed as reduction in alcohol lever responses at 5 to 20 mg/kg, ip administered 30 mins prior to a self-administration session; format: functional, organism-based
# VMAT = experiment: Displacement of [3H]-dihydrotetrabenazine from VMAT in human platelet cell membranes at 10 uM after 60 mins by scintillation counting relative to control; settings: probe [3H]-dihydrotetrabenazine
# Summary of the method: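 Radioligand binding screen run by Eurofins PanLabs under their standard protocols, single concentration 10 μM. Percent inhibition of radioligand binding is the average of two determinations.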
# [5] = biological target: G protein-coupled receptor 88 (Mus musculus, UniProt Q9EPB7); experiment: Agonist activity at GPR88 in wild type mouse striatal membranes assessed as increase in [35S]-GTPgammaS binding after 1 hr by liquid scintillation counting; format: functional, cell membranes, Striatum, Membrane
# Mus musculus [6] = organism: Mus musculus; experiment: Increase in [35S]-GTPgammaS binding in GPR88 knocked out mouse striatal membranes at 10 uM after 1 hr by liquid scintillation counting; format: functional, cell membranes; settings: Striatal membrane
# G protein-coupled receptor 88 (Homo sapiens, UniProt Q9GZN0), sequence (Q9GZN0 whole entry): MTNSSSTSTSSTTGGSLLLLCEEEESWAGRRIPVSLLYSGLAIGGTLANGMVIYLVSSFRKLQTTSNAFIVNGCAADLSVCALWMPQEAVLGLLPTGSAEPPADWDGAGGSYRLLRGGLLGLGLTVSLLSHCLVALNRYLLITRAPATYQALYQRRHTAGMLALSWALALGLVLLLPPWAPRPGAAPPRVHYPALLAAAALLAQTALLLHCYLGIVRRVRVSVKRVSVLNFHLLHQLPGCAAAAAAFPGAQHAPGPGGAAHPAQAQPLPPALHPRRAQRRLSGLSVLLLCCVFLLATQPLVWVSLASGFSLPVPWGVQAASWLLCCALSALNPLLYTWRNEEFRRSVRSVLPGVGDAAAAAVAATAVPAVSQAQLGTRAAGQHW
# G protein-coupled receptor 88 (Mus musculus, UniProt Q9EPB7), sequence (Q9EPB7 whole entry): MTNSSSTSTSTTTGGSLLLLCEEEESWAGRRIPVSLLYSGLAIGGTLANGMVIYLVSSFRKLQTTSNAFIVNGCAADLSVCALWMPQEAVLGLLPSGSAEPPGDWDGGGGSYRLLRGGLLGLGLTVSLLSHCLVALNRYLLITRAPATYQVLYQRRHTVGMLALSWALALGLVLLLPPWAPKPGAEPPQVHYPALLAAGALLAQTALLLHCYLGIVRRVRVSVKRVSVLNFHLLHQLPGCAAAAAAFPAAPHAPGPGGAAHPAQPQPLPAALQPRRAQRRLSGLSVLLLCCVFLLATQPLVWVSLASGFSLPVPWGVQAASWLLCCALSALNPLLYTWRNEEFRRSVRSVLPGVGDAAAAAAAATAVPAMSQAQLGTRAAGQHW
# KOR (kappa-type opioid receptor), sequence (P41145 whole entry): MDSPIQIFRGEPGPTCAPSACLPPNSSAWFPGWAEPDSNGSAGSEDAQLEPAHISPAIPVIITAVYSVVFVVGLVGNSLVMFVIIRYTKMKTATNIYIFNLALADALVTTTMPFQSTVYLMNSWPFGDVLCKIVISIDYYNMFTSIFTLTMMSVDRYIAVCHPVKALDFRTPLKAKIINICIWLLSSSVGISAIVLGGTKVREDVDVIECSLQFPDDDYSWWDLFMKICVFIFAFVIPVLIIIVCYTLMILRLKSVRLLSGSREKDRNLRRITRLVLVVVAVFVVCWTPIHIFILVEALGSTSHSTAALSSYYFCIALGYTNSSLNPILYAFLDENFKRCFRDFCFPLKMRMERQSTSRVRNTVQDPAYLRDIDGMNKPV
Structure (SMILES),EC50 [1] [µM],other results
CCCc1ccc(-c2ccc(N(CCN)C(=O)[C@@H]3C[C@H]3c3ccccn3)cc2)cc1,0.501,–
COCc1ccc(-c2ccc(N(C[C@@H](N)[C@@H](C)OC)C(=O)[C@@H]3C[C@H]3c3ccccn3)cc2)cc1,–,"Ki [2]: 4.23 µM; inhibition at 1 h, 10 µM [3]: 64%; Activity (Mus musculus [4]): inactive; Activity (Rattus norvegicus): Dose-dependent effect; inhibition at 1 h, 10 µM (VMAT): 54%"
CCCc1ccc(-c2ccc(N(CC(C)(C)N)C(=O)[C@@H]3C[C@H]3c3ccccn3)cc2)cc1 (relative stereo),0.316,–
CCCc1ccc(-c2ccc(N(C[C@H](C)N)C(=O)[C@@H]3C[C@H]3c3ccccn3)cc2)cc1,0.398,–
CCCc1ccc(-c2ccc(N(C[C@@H](N)[C@@H](C)OC)C(=O)[C@@H]3C[C@H]3c3ccccn3)cc2)cc1 (relative stereo),0.063,–
CCCc1ccc(-c2ccc(N(C[C@@H](N)[C@@H](C)CC)C(=O)[C@@H]3C[C@H]3c3ccccn3)cc2)cc1,–,EC50 [5]: 1.14 µM; Activity (Mus musculus [6]): Active
COc1ccc(-c2ccc(N(C[C@@H](N)[C@@H](C)OC)C(=O)[C@@H]3C[C@H]3c3ccccn3)cc2)cc1 (relative stereo),0.126,–
CCCc1ccc(-c2ccc(N(C[C@@H](N)c3ccccc3)C(=O)[C@@H]3C[C@H]3c3ccccn3)cc2)cc1 (relative stereo),1.26,–
CCCc1ccc(-c2ccc(N(C[C@@H](N)C(C)C)C(=O)[C@@H]3C[C@H]3c3ccccn3)cc2)cc1,0.158,–
CCCc1ccc(-c2ccc(N(C[C@@H](N)Cc3ccccc3)C(=O)[C@@H]3C[C@H]3c3ccccn3)cc2)cc1,0.501,–
CCCc1ccc(-c2ccc(N(C[C@@H](N)CC(C)C)C(=O)[C@@H]3C[C@H]3c3ccccn3)cc2)cc1,0.126,–
